This is an account of results in ChEMBL document CHEMBL2375283, “Design and synthesis of 1-aryl-5-anilinoindazoles as c-Jun N-terminal kinase inhibitors” (Bioorg Med Chem Lett, 2013).

In data set [1] the target is Mitogen-activated protein kinase 10 (Rattus norvegicus, UniProt P49187). The experiment in a line: Inhibition of JNK3-mediated c-Jun phosphorylation in rat INS-1 cells after 3 hrs by ELISA. The format is cell-based, INS1. For orientation: An ELISA detects its analyte on a solid surface through an enzyme-linked reagent.
Sequence of Mitogen-activated protein kinase 10 (Rattus norvegicus, UniProt P49187) (P49187 whole entry): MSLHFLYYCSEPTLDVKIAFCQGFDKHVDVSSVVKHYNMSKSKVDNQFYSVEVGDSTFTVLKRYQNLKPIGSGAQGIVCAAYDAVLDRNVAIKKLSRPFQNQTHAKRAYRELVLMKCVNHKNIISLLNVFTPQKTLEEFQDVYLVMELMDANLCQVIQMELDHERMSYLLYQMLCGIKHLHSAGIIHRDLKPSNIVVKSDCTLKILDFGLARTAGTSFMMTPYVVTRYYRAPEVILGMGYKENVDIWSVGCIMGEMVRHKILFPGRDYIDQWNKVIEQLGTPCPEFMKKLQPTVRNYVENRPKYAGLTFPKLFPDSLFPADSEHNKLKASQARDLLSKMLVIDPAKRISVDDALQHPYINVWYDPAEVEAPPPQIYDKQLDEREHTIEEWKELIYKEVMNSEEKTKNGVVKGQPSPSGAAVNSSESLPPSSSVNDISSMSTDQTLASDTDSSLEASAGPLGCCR
A short description of data set [2]: Drug uptake in C57BL6 mouse brain at 10 mg/kg, ip after 2 hrs. Format: ADME, organism-based. Further details: dose 10 mg/kg, route intraperitoneal. The note with it: read-out: Drug uptake. The gist of the method: (§1)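 C57Bl6 mice (n = 3) were given 10 mg/kg intraperitoneally. Blood and brain were collected 2 h later, and plasma was frozen at −80 °C. Plasma (1:5 v/v) and brain (1:5 w/v) were mixed with acetonitrile, and brain was probe-sonicated. Drug levels were measured by LC–MS/MS against standards prepared in plasma or in blank brain matrix.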

Data set [3] can be described thus: Plasma concentration in C57BL6 mouse at 10 mg/kg, ip after 2 hrs. Format: ADME, organism-based. Further details: dose 10 mg/kg, route intraperitoneal. The gist of the method: as §1
Data set [4] deals with Mitogen-activated protein kinase 8 (Homo sapiens, UniProt P45983). The experiment in a line: Inhibition of JNK1 (unknown origin)-mediated ATF2 Thr71 phosphorylation by HTRF assay. The gist of the method:
(§2)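 The kinase reaction used biotinylated ATF2 substrate with ATP. The phospho-Thr71-ATF2 product was detected by HTRF with a Europium-cryptate labeled anti-phospho-Thr71-ATF2 antibody. IC50 values are averages of two or more experiments.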

The target of data set [5] is Mitogen-activated protein kinase 10 (Homo sapiens, UniProt P53779). The experiment in a line: Inhibition of JNK3 (unknown origin)-mediated ATF2 Thr71 phosphorylation by HTRF assay. The gist of the method:
as §2
In general terms: TR-FRET usually uses a lanthanide donor and a delayed reading to cut background.

A short description of data set [6]: Oral bioavailability in Sprague-Dawley rat at 2 mg/kg. The format is ADME, organism-based. To be noted: in vivo. The gist of the method:
(§3)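 Rats received compound intravenously at 1 mg/kg or by oral gavage at 2 mg/kg. Blood was sampled at 5, 15 and 30 min and at 1, 2, 4, 6 and 8 h into EDTA tubes, and plasma was obtained by centrifugation. Plasma proteins were precipitated with acetonitrile, and drug levels were quantified by LC–MS/MS.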

Data set [7] can be described thus: AUC in Sprague-Dawley rat at 1 mg/kg, iv and 2 mg/kg, po. The note with it: plasma. The format is ADME, organism-based. The gist of the method: as §3
Data set [8] in a line: Half life in Sprague-Dawley rat at 1 mg/kg, iv and 2 mg/kg, po. To be noted: in vivo. The format is ADME, organism-based. The gist of the method:
as §3

A short description of data set [9]: Plasma clearance in Sprague-Dawley rat at 1 mg/kg, iv and 2 mg/kg, po. Format: ADME, organism-based. The gist of the method: as §3
For another data set, the species on record is Homo sapiens. The experiment in a line: Selectivity ratio of IC50 for JNK1 (unknown origin) to IC50 for JNK3 (unknown origin).
Data set [10] is described as follows: Half life in rat liver microsomes. Format: ADME, Microsome.
The nature of data set [11]: Half life in human liver microsomes. Format: ADME, Microsome.

Sequence of Mitogen-activated protein kinase 8 (P45983 whole entry): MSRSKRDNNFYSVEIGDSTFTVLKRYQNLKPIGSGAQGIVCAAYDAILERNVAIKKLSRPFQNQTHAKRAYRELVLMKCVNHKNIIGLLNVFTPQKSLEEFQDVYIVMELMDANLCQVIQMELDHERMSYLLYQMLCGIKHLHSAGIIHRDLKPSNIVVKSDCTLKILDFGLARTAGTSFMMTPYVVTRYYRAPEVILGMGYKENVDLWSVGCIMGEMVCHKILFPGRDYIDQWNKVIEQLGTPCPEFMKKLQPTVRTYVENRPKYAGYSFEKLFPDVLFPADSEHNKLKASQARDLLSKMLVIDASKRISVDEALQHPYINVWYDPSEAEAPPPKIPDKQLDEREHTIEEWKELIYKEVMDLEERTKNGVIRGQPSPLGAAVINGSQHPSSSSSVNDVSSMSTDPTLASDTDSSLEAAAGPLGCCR
Sequence of Mitogen-activated protein kinase 10 (Homo sapiens, UniProt P53779) (P53779 whole entry): as the sequence (P49187 whole entry) above, with H27Q, S32Y, V33I, V34A counted along it

For `O=C(NCCCN1CCOCC1)c1ccc(-n2ncc3cc(Nc4ccccc4Cl)ccc32)cc1`, the half-maximal inhibitory concentration (IC50) in data set [1] was ≥ 20000 nM; in [4] it was 920 nM; in data set [5] it was 33 nM. The concentration at 2 h stood at 690 nM in data set [2] and 240 nM in data set [3].
For `Cc1cccc(Nc2ccc3c(cnn3-c3cccc(C(=O)NCCN4CCN(C5CCC5)CC4)c3)c2)c1Cl`, the results for the concentration at 2 h in [2] and in data set [3] were 3900 nM and 1200 nM, respectively. Also, the bioavailability in data set [6] was 27%. This compound had an AUC in data set [7] of 0.72 µM·h. The half-life in data set [8] was 198 min. Also, the clearance in data set [9] amounted to 25 mL/min/kg. Moreover, in the data set filed under Homo sapiens, the Ratio IC50 amounted to 5. Further, the 50% inhibitory concentration (IC50) in data set [4] turned out to be 970 nM; in data set [5], 40 nM.
With `Cc1cccc(NC(=O)c2cccc(-n3ncc4cc(Nc5ccccc5F)ccc43)c2)c1`, the half-life in data set [10] worked out at 6 min; in data set [11] it was 8.9 min; in [8] it was 18 min. In addition, the concentration at 2 h in data set [2] was 30 nM; in data set [3], 350 nM. For the same compound, the bioavailability in data set [6] is 7%. The AUC in [7] was found to be 0.5 µM·h. In addition, the clearance in data set [9] was found to be 79 mL/min/kg. Moreover, the Ratio IC50 in the data set filed under Homo sapiens is 5. In addition, the IC50 in [4] worked out at 470 nM; in [5], 120 nM.
Take `O=C(NCCN1CCOCC1)c1cccc(-n2ncc3cc(Nc4ccccc4Cl)ncc32)c1`: the Ratio IC50 in the data set listed under Homo sapiens is 10. For the same compound, the IC50 came out at 1300 nM in data set [4] and 80 nM in data set [5].
With `CN1CCN(CCNC(=O)c2cccc(-n3ncc4cc(Nc5c(Cl)cccc5Cl)ccc43)c2)CC1`, the concentration at 2 h in data set [2] was 810 nM; in data set [3], 2120 nM. This compound also registered a bioavailability in data set [6] of 20%. The compound further showed an AUC in data set [7] of 0.38 µM·h. The compound also had a half-life in [8] of 120 min. Also, the clearance in [9] turned out to be 34 mL/min/kg. The Ratio IC50 in the data set listed under Homo sapiens is 5. Besides, the IC50 in data set [4] was determined as 1200 nM; in data set [5], 50 nM.
Consider `CN1CCN(CCNC(=O)c2cncc(-n3ncc4cc(Nc5c(Cl)cccc5Cl)ccc43)c2)CC1`, for which the Ratio IC50 in the data set listed under Homo sapiens is 10. The same compound displayed an IC50 in [5] of 110 nM.
In the case of `Cc1cc(NC(=O)c2cccc(-n3ncc4cc(Nc5ccccc5F)ccc43)c2)ccc1N1CCOCC1`, the Ratio IC50 in the data set filed under Homo sapiens was determined as 5. Also, the IC50 in [4] is 170 nM; in data set [5], 38 nM.
Consider `O=C(NCCN1CCOCC1)c1cccc(-n2ncc3cc(Nc4ccccc4)cnc32)c1`, for which the Ratio IC50 in the data set filed under Homo sapiens was 10. Also, the figures for the IC50 in data set [4] and in data set [5] were 1200 nM and 170 nM, respectively.
As to `O=C(NCCN1CCOCC1)c1cccc(-n2ncc3cc(Nc4ccccc4Cl)ccc32)c1`, the IC50 is 4100 nM in data set [1], 750 nM in [4] and 54 nM in data set [5]. Besides, the concentration at 2 h in data set [2] was found to be 550 nM; in data set [3], 560 nM. Also, in the data set listed under Homo sapiens, the Ratio IC50 stood at 5.
Consider `O=C(NCCN1CCOCC1)c1ccnc(-n2ncc3cc(Nc4ccccc4Cl)ccc32)c1`, for which the IC50 in [1] worked out at 5300 nM; in data set [4], 2300 nM; in data set [5] it was 120 nM. Also, the results for the concentration at 2 h in data set [2] and in data set [3] were 1400 nM and 530 nM, respectively. In [6], this compound displayed a bioavailability of 5%. Besides, the AUC in [7] was 0.01 µM·h. The compound further displayed a half-life in data set [8] of 30 min. The same compound showed a clearance in data set [9] of 54 mL/min/kg. Moreover, in the data set filed under Homo sapiens, the Ratio IC50 turned out to be 10.
For `O=C(NCCN1CCOCC1)c1cccc(-n2ncc3cc(Nc4c(Cl)cccc4Cl)ccc32)c1`, the Ratio IC50 in the data set filed under Homo sapiens amounted to 5. Further, the values for the IC50 in data set [4] and in data set [5] were 1380 nM and 77 nM, respectively.
For `COc1cc(NC(=O)c2cccc(-n3cc(Nc4nc5ccccc5[nH]4)cn3)c2)cc(OC)c1OC`, the IC50 in data set [5] is > 20000 nM.
In the case of `COc1cc(NC(=O)c2cccc(-n3ncc4cc(Nc5ccccc5F)ccc43)c2)cc(OC)c1OC`, the values for the concentration at 2 h in data set [2] and in data set [3] were 50 nM and 790 nM, respectively. In data set [6], this compound registered a bioavailability of 5%. In data set [7], this compound gave an area under the curve (AUC) of 0.05 µM·h. The compound also yielded a half-life in [8] of 90 min. Moreover, in data set [9], the clearance worked out at 57 mL/min/kg. Moreover, the Ratio IC50 in the data set listed under Homo sapiens was 5. Besides, the IC50 in data set [4] was determined as 73 nM; in data set [5] it was 9 nM.
As for `NC(=O)c1cccc(-n2ncc3cc(Nc4ccccc4F)ccc32)c1`, the Ratio IC50 in the data set filed under Homo sapiens came to 5. Besides, the half-maximal inhibitory concentration (IC50) in [4] amounted to 730 nM; in data set [5], 63 nM.
Consider `O=C(NCCN1CCOCC1)c1cc(-n2ncc3cc(Nc4c(Cl)cccc4Cl)ccc32)ccn1`, for which the Ratio IC50 in the data set listed under Homo sapiens came out at 10. The midpoint of inhibition in data set [5], the IC50, lay at 640 nM.
Taken in the same sequence, the figures for `COc1cc(NC(=O)c2cccc(-n3ncc4cc(Nc5ccccc5C)ccc43)c2)cc(OC)c1OC` were 5 and 59 nM.
In the same order, the values of `COc1ccccc1Nc1ccc2c(cnn2-c2cccc(C(=O)NCCCN3CCOCC3)c2)c1` are 5 and 43 nM.
In the same order, the values of `Cc1cccc(NC(=O)c2cccc(-n3ncc4cc(Nc5ccccc5C)ccc43)c2)c1` are 5 and 250 nM.
Turning to `O=C(NCCCN1CCOCC1)c1cccc(-n2ncc3cc(Nc4ccccc4Cl)ccc32)c1`, the half-life in data set [10] amounted to 5.6 min; in [11], 8.6 min; in data set [8], 30 min. Further, the concentration at 2 h in data set [2] stood at 570 nM; in data set [3], 280 nM. In [6], this compound registered a bioavailability of 6%. In addition, in [7], the AUC was found to be 0.01 µM·h. This compound displayed a clearance in [9] of 123 mL/min/kg. Also, the Ratio IC50 in the data set filed under Homo sapiens turned out to be 5. The IC50 amounted to 410 nM in data set [4] and 15 nM in data set [5].
Regarding `O=C(NCCN1CCOCC1)c1cccc(-n2ncc3cc(Nc4ccccc4Cl)ccc32)n1`, in the data set listed under Homo sapiens, the Ratio IC50 is 10. The IC50 amounted to 7010 nM in [4] and 640 nM in data set [5].
As for `O=C(NCCCN1CCOCC1)c1cccc(-n2ncc3cc(Nc4ccccc4F)ccc32)c1`, the Ratio IC50 in the data set listed under Homo sapiens turned out to be 5. Further, half-maximal inhibition in data set [5] (IC50) was put at 22 nM.
Consider `Cc1cccc(CC(=O)Nc2cnn(-c3cccc(C(=O)NC4CCOC(C)(C)C4)c3)c2)c1` (stereo not given), for which the Ratio IC50 in the data set filed under Homo sapiens was > 25. Moreover, the IC50 was ≥ 20000 nM in data set [4] and 1100 nM in [5].
Taken in the same sequence, the figures for `CCOc1ccc(NC(=O)c2cccc(-n3ncc4cc(Nc5ccccc5F)ccc43)c2)cc1OC` were 5, 430 nM and 46 nM.
Taken in the same sequence, the figures for `O=C(NCCN1CCOCC1)c1cccc(-n2ncc3cc(Nc4ccccn4)ccc32)c1` were 5, 7100 nM and 1400 nM.
In the same order, the values of `COc1cc(NC(=O)c2cccc(-n3ncc4cc(Nc5ccccc5Cl)ccc43)c2)cc(OC)c1OC` are 5, 93 nM and 12 nM.
`Cc1cc(NC(=O)c2cccc(-n3ncc4cc(Nc5ccccc5Cl)ccc43)c2)ccc1N1CCOCC1`: the Ratio IC50 in the data set filed under Homo sapiens amounted to 5. Also, the IC50 in data set [4] came out at 160 nM; in [5], 32 nM.
`COc1cc(NC(=O)c2cccc(-n3ncc4cc(Nc5ccccc5)ccc43)c2)cc(OC)c1OC`: the half-life is 5.8 min in data set [10] and 12.8 min in data set [11]. Moreover, the Ratio IC50 in the data set listed under Homo sapiens was determined as 10. In addition, the half-inhibitory concentration (IC50) in [4] turned out to be 200 nM; in data set [5] it was 24 nM.
On to `O=C(NCCO)c1cccc(-n2ncc3cc(Nc4ccccc4Cl)ccc32)c1`, for which the IC50 in data set [1] was ≥ 20000 nM; in [4], 800 nM; in data set [5], 35 nM. Besides, the Ratio IC50 in the data set filed under Homo sapiens was determined as 5.

The IC50 is the concentration that inhibits the measured activity by half. Read a high IC50 as lower potency. As a reminder, the bioavailability is the share of a dose that reaches the circulation, judged against a reference dose that is usually intravenous. Lower therefore signals poor availability. For orientation: AUC means the area under the concentration-time curve, a measure of exposure. Low values mean less exposure, high ones more exposure. Usually half-life stands for how long it takes for the measured level to halve. A low value points to rapid decline.
